# Data reported in article PMC9305210 (British Journal of Clinical Pharmacology, 2022).
# Where two headings read alike, the source gives them in different places. Marks after values point to notes of the source that are not given here.
# What was measured:
# [1] = format: in vivo, human; conditions: for half-life / AUC: human; for half-life / AUC / CL/F, mean (CV%): plasma; for half-life: oral; for AUC: po, AUCτ, mean (CV%), AUCτ = AUC24
# [2] = Urine pharmacokinetics; format: in vivo, human; conditions: for Ae t, mean (CV%) / f e, mean (CV%): urine
# [3] = system: plasma 24S‐hydroxycholesterol (24HC); assay: Pharmacodynamics: time‐matched percentage change from baseline in plasma 24HC; format: in vivo, human
# Summary of the method: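 Healthy adults (18-55 y, BMI 18-30 kg/m2), 6 active:2 placebo, double-blind; oral solution QD or BID after ≥8 h fast. 24HC by LC-MS/MS, validated 2.00-100 ng/mL. Time-matched % change from baseline; AUEC24/E24 for QD, AUEC12/E12 for BID.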
# [4] = Safety and tolerability; format: in vivo, human; conditions: 100 mg QD, n = 6
# Summary of the method: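 Randomized, double-blind, placebo-controlled; cohorts of 8 (6:2) healthy adults given oral solution daily for a planned 14 days after ≥8 h fast, confined on site days −3 to 15 plus 1 follow-up day. Monitoring covered AEs, physical examination, BMI, vital signs, ECG and clinical laboratory tests. Subjects with ≥1 treatment-emergent AE counted across all subjects receiving at least one dose.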
# [5] = soticlestat 100 mg QD oral solution, day 1
# [6] = soticlestat 100 mg QD oral solution, day 14
# [7] = soticlestat 300 mg QD oral solution, day 1
# [8] = soticlestat 300 mg QD oral solution, day 14
# [9] = soticlestat 400 mg QD oral solution, day 1
# [10] = soticlestat 400 mg QD oral solution, day 14
# [11] = soticlestat 600 mg QD oral solution, day 1
# [12] = day 14, 400 mg dose (range 100‐400 mg QD)
smiles,measurement,setting,value
"O=C(c1cccnc1-c1ccncc1)N1CCC(O)(Cc2ccccc2)CC1 [Soticlestat, soticlestat]",increase in AUCτ at steady state (accumulation ratio based on AUC),[1]; 300 mg QD for 14 days,~1.42 fold
same,increase in C max at steady state (day 14 vs day 1),[1]; 300 mg QD for 14 days,approximately 1.74 fold
same,accumulation ratio based on AUC,[1]; 400 mg QD,1.20
same,dose proportionality of steady‐state exposure,"[1]; 100‐400 mg QD, 14 days",slightly greater than dose‐proportional
same,increase in single‐dose mean AUC∞ over 6‐fold dose range,"[1]; day 1, 100‐600 mg",9.35 fold
same,increase in single‐dose mean C max over 6‐fold dose range,"[1]; day 1, 100‐600 mg",6.55 fold
same,time‐dependent effect of PK on repeat dosing,[1]; day 1 vs day 14,not apparent
same,increase in mean AUCτ over 4‐fold dose range,"[1]; day 14, 100‐400 mg QD",6.12 fold
same,increase in mean C max over 4‐fold dose range,"[1]; day 14, 100‐400 mg QD",6.08 fold
same,half-life,"[1]; elimination half‐life, overall, as summarised in abstract",~240 min
same,half-life,"[1]; mean half‐life, at 300 mg QD and 400 mg QD",~240 min
same,half-life,"[1]; mean terminal elimination half‐life (t ½z), range across groups, day 1 and day 14, all doses",209 to 290 min
same,AUC,"[1]; 100 mg, soticlestat 100 mg QD oral solution, day 1",446 ng·h/mL
same,AUC,"[1]; 100 mg, soticlestat 100 mg QD oral solution, day 14",458 ng·h/mL
same,AUC,"[1]; 300 mg, soticlestat 300 mg QD oral solution, day 1",2030 ng·h/mL
same,AUC,"[1]; 300 mg, soticlestat 300 mg QD oral solution, day 14",2690 ng·h/mL
same,AUC,"[1]; 400 mg, soticlestat 400 mg QD oral solution, day 1",2500 ng·h/mL
same,AUC,"[1]; 400 mg, soticlestat 400 mg QD oral solution, day 14",2800 ng·h/mL
same,AUC,"[1]; 600 mg, soticlestat 600 mg QD oral solution, day 1",4180 ng·h/mL
same,exposure accumulation on day 14 compared with day 1,[1]; once‐daily dosing of 100 or 400 mg for 14 days,did not appear to result in exposure accumulation
same,"CL/F, mean (CV%)",[1]; [5],248 (40.4) ^c L/h
same,"CL/F, mean (CV%)",[1]; [6],234 (29.6) L/h
same,"CL/F, mean (CV%)","[1]; soticlestat 300 mg BID oral solution, day 1 after first dose",232 (47.3) ^e L/h
same,"CL/F, mean (CV%)",[1]; [7],185 (47.6) L/h
same,"CL/F, mean (CV%)",[1]; [8],130 (43.9) L/h
same,"CL/F, mean (CV%)",[1]; [9],187 (38.8) L/h
same,"CL/F, mean (CV%)",[1]; [10],166 (44.4) L/h
same,"CL/F, mean (CV%)",[1]; [11],194 (57.5) L/h
same,dose proportionality of systemic exposure,[1]; single doses of 100‐600 mg QD,slightly greater than dose‐proportional
same,renal excretion / renal elimination,[2]; all doses,negligible
same,"Ae t, mean (CV%)","[2]; Ae τ = Ae 12, soticlestat 300 mg BID oral solution, day 1",0.490 (75.9) mg
same,"Ae t, mean (CV%)","[2]; Ae τ = Ae 24, soticlestat 100 mg QD oral solution, day 1",0.0900 (25.6) mg
same,"Ae t, mean (CV%)","[2]; Ae τ = Ae 24, soticlestat 100 mg QD oral solution, day 14",0.0800 (30.0) mg
same,"Ae t, mean (CV%)","[2]; Ae τ = Ae 24, soticlestat 300 mg QD oral solution, day 1",0.660 (84.3) mg
same,"Ae t, mean (CV%)","[2]; Ae τ = Ae 24, soticlestat 300 mg QD oral solution, day 14",0.56 (83.4) mg
same,"Ae t, mean (CV%)","[2]; Ae τ = Ae 24, soticlestat 400 mg QD oral solution, day 1",0.920 (47.7) mg
same,"Ae t, mean (CV%)","[2]; Ae τ = Ae 24, soticlestat 400 mg QD oral solution, day 14",1.01 (31.9) mg
same,"Ae t, mean (CV%)","[2]; Ae τ = Ae 24, soticlestat 600 mg QD oral solution, day 1",1.440 (74.4) mg
same,"f e, mean (CV%)",[2]; [5],0.0900 (25.6) %
same,"f e, mean (CV%)",[2]; [6],0.0800 (30.0) %
same,"f e, mean (CV%)","[2]; soticlestat 300 mg BID oral solution, day 1",0.160 (75.9) %
same,"f e, mean (CV%)",[2]; [7],0.220 (84.3) %
same,"f e, mean (CV%)",[2]; [8],0.190 (83.4) %
same,"f e, mean (CV%)",[2]; [9],0.230 (47.7) %
same,"f e, mean (CV%)",[2]; [10],0.250 (31.9) %
same,"f e, mean (CV%)",[2]; [11],0.240 (74.4) %
same,"24HC AUECτ, mean (CV%), percentage change from baseline (day −1)","[3]; AUECτ = AUEC12, 300 mg BID, day 1",−6.90 (−75.9) %
same,"24HC AUECτ, mean (CV%), percentage change from baseline (day −1)","[3]; AUECτ = AUEC24, 100 mg QD, day 1",−8.15 (−45.4) %
same,"24HC AUECτ, mean (CV%), percentage change from baseline (day −1)","[3]; AUECτ = AUEC24, 100 mg QD, day 14",−46.8 (−9.2) %
same,"24HC AUECτ, mean (CV%), percentage change from baseline (day −1)","[3]; AUECτ = AUEC24, 300 mg QD, day 1",−12.7 (−36.5) %
same,"24HC AUECτ, mean (CV%), percentage change from baseline (day −1)","[3]; AUECτ = AUEC24, 300 mg QD, day 14",−61.9 (−17.0) %
same,"24HC AUECτ, mean (CV%), percentage change from baseline (day −1)","[3]; AUECτ = AUEC24, 400 mg QD, day 1",−11.7 (−34.5) %
same,"24HC AUECτ, mean (CV%), percentage change from baseline (day −1)","[3]; AUECτ = AUEC24, 400 mg QD, day 14",−62.7 (−7.3) %
same,"24HC AUECτ, mean (CV%), percentage change from baseline (day −1)","[3]; AUECτ = AUEC24, 600 mg QD, day 1",−14.0 (−27.9) %
same,"24HC E t, mean (CV%), percentage change from baseline (day −1)","[3]; E t = E 12, 300 mg BID, day 1",−10.5 (−63.8) %
same,"24HC E t, mean (CV%), percentage change from baseline (day −1)","[3]; E t = E 24, 100 mg QD, day 1",−20.9 (−49.0) %
same,"24HC E t, mean (CV%), percentage change from baseline (day −1)","[3]; E t = E 24, 100 mg QD, day 14",−49.1 (−11.9) %
same,"24HC E t, mean (CV%), percentage change from baseline (day −1)","[3]; E t = E 24, 300 mg QD, day 1",−22.4 (−19.5) %
same,"24HC E t, mean (CV%), percentage change from baseline (day −1)","[3]; E t = E 24, 300 mg QD, day 14",−63.8 (−19.3) %
same,"24HC E t, mean (CV%), percentage change from baseline (day −1)","[3]; E t = E 24, 400 mg QD, day 1",−28.4 (−28.1) %
same,"24HC E t, mean (CV%), percentage change from baseline (day −1)","[3]; E t = E 24, 400 mg QD, day 14",−65.6 (−6.0) %
same,"24HC E t, mean (CV%), percentage change from baseline (day −1)","[3]; E t = E 24, 600 mg QD, day 1",−30.6 (−41.0) %
same,maximum decrease from baseline in 24HC AUEC24,[3]; [12],62.66%
same,maximum decrease from baseline in 24HC E24,[3]; [12],65.59%
same,Number of subjects (%) with SAEs,[4],0
same,Number of subjects (%) with TEAEs,[4],0
same,Number of subjects (%) with TEAEs: Leading to discontinuation,[4],0
same,Number of subjects (%) with TEAEs: Mild,[4],0
